Assay results reported in ChEMBL document CHEMBL4196194, “De Novo Design of α-Helical Lipopeptides Targeting Viral Fusion Proteins: A Promising Strategy for Relatively Broad-Spectrum Antiviral Drug Discovery” (J Med Chem, 2018).
Calls of active or inactive are those of the source. The rule behind the calls is not given here. Where a SMILES comes first, the peptide text is derived from it. [ ]: non-standard residue; d: D form. The star is where a group is joined. Palmitoyl = CCCCCCCCCCCCCCCC(=O)*; βAla = NCCC(=O)O

Tests used:
[1] = tested on: Middle East respiratory syndrome-related coronavirus; assay: Antiviral activity against MERS-CoV pseudovirus infected in human HuH7 cells treated with 30 mins pre-treated pseudovirus/compopund mixture up to 40 uM and measured after 48 hrs by luciferase reporter assay; type: functional, organism-based
Outline: (§1)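 Serially diluted peptide premixed with MERS-CoV pseudovirus 30 min at 37 °C, then added to Huh-7 cells; medium replaced at 12 h postinfection and cells cultured a further 48 h at 37 °C before luciferase read-out.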

Influenza A virus [2] = assay: Antiviral activity against Influenza A virus (A/Puerto Rico/8/1934(H1N1)) infected in HEK293T cells assessed as inhibition of viral replicon activity up to 40 uM incubated for 30 hrs by dual-Glo luciferase assay; type: functional, organism-based
Outline: (§2)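 HEK293T cells (2.5 × 10^4/well) transfected with plasmids for NP, PB1, PB2, PA plus p0LN-S-Luc firefly and pRL-SV40 Renilla reporters; serially diluted compound added 6 h post-transfection, luciferase read after 30 h by Dual-Glo. Activity = firefly/Renilla ratio; % inhibition normalized to positive and negative controls, curve-fitted; three independent measurements.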

Lipid bilayer = assay: Binding affinity to POPC LUV liposome system at 15 uM
Outline: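 Isothermal titration calorimetry at 25 °C. POPC large unilamellar vesicles (13 mM in the syringe) were titrated into peptide in the cell (15 μM) over 20 injections, 120 s apart, with stirring at 750 rpm. The binding constant was derived from the heat released during peptide–lipid binding.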

[3] = tested on: Middle East respiratory syndrome-related coronavirus; assay: Antiviral activity against MERS-CoV pseudovirus infected in human HuH7 cells treated with 30 mins pre-treated pseudovirus/compopund mixture and measured after 48 hrs by luciferase reporter assay; type: functional, organism-based; outline: as §1
[4] = Cytotoxicity in MDCK cells assessed as reduction in cell viability incubated for 72 hrs by cell-titer-Glo cell viability assay; type: cell-based, Canis lupus familiaris; conditions: dog
Influenza A virus [5] = assay: Antiviral activity against influenza A virus assessed as inhibition of viral replicon activity up to 100 uM incubated for 30 hrs by firefly luciferase reporter gene assay; type: functional, organism-based; outline: as §2
Influenza A virus [6] = assay: Antiviral activity against influenza A virus Hong Kong/8/1968(H3N2) infected in HEK293T cells assessed as inhibition of viral replicon activity incubated for 30 hrs by dual-Glo luciferase assay; type: functional, organism-based; conditions: HEK-293T; outline: as §2
Influenza A virus [7] = assay: Antiviral activity against Influenza A virus (A/Puerto Rico/8/1934(H1N1)) infected in HEK293T cells assessed as inhibition of viral replicon activity incubated for 30 hrs by dual-Glo luciferase assay; type: functional, organism-based; conditions: HEK-293T; outline: as §2

**Q.** Which results are given for `CC[C@H](C)[C@H](NC(C)=O)C(=O)N[C@@H](CCC(=O)O)C(=O)N[C@@H](CCC(=O)O)C(=O)N[C@H](C(=O)N[C@@H](CCC(N)=O)C(=O)N[C@@H](CCCCN)C(=O)N[C@@H](CCCCN)C(=O)N[C@H](C(=O)N[C@@H](CCC(=O)O)C(=O)N[C@@H](CCC(=O)O)C(=O)N[C@H](C(=O)N[C@@H](CCC(N)=O)C(=O)N[C@@H](CCCCN)C(=O)N[C@@H](CCCCN)C(=O)N[C@H](C(=O)N[C@@H](CCC(=O)O)C(=O)N[C@@H](CCC(=O)O)C(=O)N[C@H](C(=O)N[C@@H](CCC(N)=O)C(=O)N[C@@H](CCCCN)C(=O)N[C@@H](CCCCN)C(=O)N[C@H](C(=O)N[C@@H](CCC(=O)O)C(=O)N[C@@H](CCC(=O)O)C(=O)N[C@H](C(=O)N[C@@H](CCC(N)=O)C(=O)N[C@@H](CCCCN)C(=O)N[C@@H](CCCCN)C(=O)N[C@H](C(=O)N[C@@H](CCC(=O)O)C(=O)N[C@@H](CCC(=O)O)C(=O)N[C@H](C(=O)N[C@@H](CCC(N)=O)C(=O)N[C@@H](CCCCN)C(=O)N[C@@H](CCCCN)C(=O)NCCC(=O)N[C@@H](CCCCNC(C)=O)C(N)=O)[C@@H](C)CC)[C@@H](C)CC)[C@@H](C)CC)[C@@H](C)CC)[C@@H](C)CC)[C@@H](C)CC)[C@@H](C)CC)[C@@H](C)CC)[C@@H](C)CC` (Ac-IEEIQKKIEEIQKKIEEIQKKIEEIQKKIEEIQKK[βAla]K(Ac)-NH2)?
**A.** Activity [1]: inactive; inhibition (Influenza A virus [2]): inactive; Activity (Lipid bilayer): inactive; Activity [3]: inactive

**Q.** With `CCCCCCCCCCCCCCCC(=O)NCCCC[C@H](NC(=O)CCNC(=O)[C@H](CCCCN)NC(=O)[C@H](CCCCN)NC(=O)[C@H](CO)NC(=O)[C@@H](NC(=O)[C@H](CCC(=O)O)NC(=O)[C@H](CCC(=O)O)NC(=O)[C@@H](NC(=O)[C@H](CCCCN)NC(=O)[C@H](CCCCN)NC(=O)[C@H](CO)NC(=O)[C@@H](NC(=O)[C@H](CCC(=O)O)NC(=O)[C@H](CCC(=O)O)NC(=O)[C@@H](NC(=O)[C@H](CCCCN)NC(=O)[C@H](CCCCN)NC(=O)[C@H](CO)NC(=O)[C@@H](NC(=O)[C@H](CCC(=O)O)NC(=O)[C@H](CCC(=O)O)NC(=O)[C@@H](NC(=O)[C@H](CCCCN)NC(=O)[C@H](CCCCN)NC(=O)[C@H](CO)NC(=O)[C@@H](NC(=O)[C@H](CCC(=O)O)NC(=O)[C@H](CCC(=O)O)NC(=O)[C@@H](NC(=O)[C@H](CCCCN)NC(=O)[C@H](CCCCN)NC(=O)[C@H](CO)NC(=O)[C@@H](NC(=O)[C@H](CCC(=O)O)NC(=O)[C@H](CCC(=O)O)NC(=O)[C@@H](NC(C)=O)[C@@H](C)CC)[C@@H](C)CC)[C@@H](C)CC)[C@@H](C)CC)[C@@H](C)CC)[C@@H](C)CC)[C@@H](C)CC)[C@@H](C)CC)[C@@H](C)CC)[C@@H](C)CC)C(N)=O` (Ac-IEEISKKIEEISKKIEEISKKIEEISKKIEEISKK[βAla]K(Palmitoyl)-NH2) as the compound, how does the CC50 at 72 h [4] read?
**A.** Its CC50 at 72 h is greater than 100 µM.

**Q.** Which CC50 at 72 h [4] does the source give for `CCCCCCCCCCCCCCCC(=O)NCCCC[C@H](NC(=O)CCNC(=O)[C@H](CCCCN)NC(=O)[C@H](CCCCN)NC(=O)[C@H](Cc1ccc(O)cc1)NC(=O)[C@@H](NC(=O)[C@H](CCC(=O)O)NC(=O)[C@H](CCC(=O)O)NC(=O)[C@@H](NC(=O)[C@H](CCCCN)NC(=O)[C@H](CCCCN)NC(=O)[C@H](Cc1ccc(O)cc1)NC(=O)[C@@H](NC(=O)[C@H](CCC(=O)O)NC(=O)[C@H](CCC(=O)O)NC(=O)[C@@H](NC(=O)[C@H](CCCCN)NC(=O)[C@H](CCCCN)NC(=O)[C@H](Cc1ccc(O)cc1)NC(=O)[C@@H](NC(=O)[C@H](CCC(=O)O)NC(=O)[C@H](CCC(=O)O)NC(=O)[C@@H](NC(=O)[C@H](CCCCN)NC(=O)[C@H](CCCCN)NC(=O)[C@H](Cc1ccc(O)cc1)NC(=O)[C@@H](NC(=O)[C@H](CCC(=O)O)NC(=O)[C@H](CCC(=O)O)NC(=O)[C@@H](NC(=O)[C@H](CCCCN)NC(=O)[C@H](CCCCN)NC(=O)[C@H](Cc1ccc(O)cc1)NC(=O)[C@@H](NC(=O)[C@H](CCC(=O)O)NC(=O)[C@H](CCC(=O)O)NC(=O)[C@@H](NC(C)=O)[C@@H](C)CC)[C@@H](C)CC)[C@@H](C)CC)[C@@H](C)CC)[C@@H](C)CC)[C@@H](C)CC)[C@@H](C)CC)[C@@H](C)CC)[C@@H](C)CC)[C@@H](C)CC)C(N)=O` (Ac-IEEIYKKIEEIYKKIEEIYKKIEEIYKKIEEIYKK[βAla]K(Palmitoyl)-NH2) here?
**A.** Its CC50 at 72 h is greater than 100 µM.

**Q.** What does the source list for `CCOC(=O)C1=C[C@@H](OC(CC)CC)[C@H](NC(C)=O)[C@@H](N)C1` [OSELTAMIVIR]?
**A.** CC50 at 72 h [4]: > 100 µM; inhibition (Influenza A virus [5]): inactive; EC50 (Influenza A virus [6]): 0.01 µM; EC50 (Influenza A virus [7]): 1.48 µM
